Assay results reported in ChEMBL document CHEMBL2424622, “Development of amino-pyrimidine inhibitors of c-Jun N-terminal kinase (JNK): kinase profiling guided optimization of a 1,2,3-benzotriazole lead” (Bioorg Med Chem Lett, 2013).

Tests used:
[1] = target: Tyrosine-protein kinase Fer (Homo sapiens) (UniProt P16591); test: Competitive binding affinity to FER (unknown origin) at 10 uM in presence of ATP relative to control
How it was run: (§1)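 In vitro ATP-site competition binding assay, part of profiling against a diverse panel of 128 kinases. Each compound was tested at a single concentration of 10 µM. Kinome selectivity was summarized as S15 selectivity scores.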

[2] = target: Tyrosine-protein kinase Lyn (Homo sapiens) (UniProt P07948); test: Competitive binding affinity to LYN (unknown origin) at 10 uM in presence of ATP relative to control; how it was run: as §1
[3] = target: Focal adhesion kinase 1 (Homo sapiens) (UniProt Q05397); test: Competitive binding affinity to PTK2 (unknown origin) at 10 uM in presence of ATP relative to control
How it was run: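 In vitro ATP-site competition binding assay across a diverse panel of 128 kinases, with compound tested at a single concentration. Kinase selectivity scores (S15) were calculated from the panel profiles.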

[4] = target: T1, Ephrin type-B receptor 1 (Homo sapiens) (UniProt P54762); test: Competitive binding affinity to EPHB1 (unknown origin) at 10 uM in presence of ATP relative to control; how it was run: as §1
T1 sequence (whole entry): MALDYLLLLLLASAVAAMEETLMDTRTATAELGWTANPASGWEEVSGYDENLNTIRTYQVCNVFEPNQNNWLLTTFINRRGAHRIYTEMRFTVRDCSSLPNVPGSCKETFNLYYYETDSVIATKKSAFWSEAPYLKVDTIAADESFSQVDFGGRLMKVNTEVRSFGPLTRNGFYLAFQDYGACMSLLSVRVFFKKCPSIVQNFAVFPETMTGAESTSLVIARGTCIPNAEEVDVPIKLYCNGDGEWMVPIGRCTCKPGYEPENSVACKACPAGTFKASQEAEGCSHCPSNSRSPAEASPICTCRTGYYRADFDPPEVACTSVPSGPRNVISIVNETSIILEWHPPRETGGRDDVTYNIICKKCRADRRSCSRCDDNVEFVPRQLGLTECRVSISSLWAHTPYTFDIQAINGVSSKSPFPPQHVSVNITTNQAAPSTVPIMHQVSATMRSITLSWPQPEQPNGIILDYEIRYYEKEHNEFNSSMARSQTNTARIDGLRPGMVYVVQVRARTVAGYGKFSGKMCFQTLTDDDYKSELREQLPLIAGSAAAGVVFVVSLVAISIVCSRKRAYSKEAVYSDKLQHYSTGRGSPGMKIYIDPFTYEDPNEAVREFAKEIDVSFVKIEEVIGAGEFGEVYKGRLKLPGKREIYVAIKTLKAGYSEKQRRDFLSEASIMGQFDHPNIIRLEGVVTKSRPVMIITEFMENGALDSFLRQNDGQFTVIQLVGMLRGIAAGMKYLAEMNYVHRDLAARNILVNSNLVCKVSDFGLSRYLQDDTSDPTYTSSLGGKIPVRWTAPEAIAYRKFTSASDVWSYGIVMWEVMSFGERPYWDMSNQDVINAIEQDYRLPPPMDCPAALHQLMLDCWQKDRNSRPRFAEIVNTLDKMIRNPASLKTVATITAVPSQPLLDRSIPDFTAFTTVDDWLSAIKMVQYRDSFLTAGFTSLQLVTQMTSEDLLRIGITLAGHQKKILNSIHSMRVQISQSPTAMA

[5] = target: T2, Ephrin type-A receptor 8 (Homo sapiens) (UniProt P29322); test: Competitive binding affinity to EPHA8 (unknown origin) at 10 uM in presence of ATP relative to control; how it was run: as §1
T2 sequence (whole entry): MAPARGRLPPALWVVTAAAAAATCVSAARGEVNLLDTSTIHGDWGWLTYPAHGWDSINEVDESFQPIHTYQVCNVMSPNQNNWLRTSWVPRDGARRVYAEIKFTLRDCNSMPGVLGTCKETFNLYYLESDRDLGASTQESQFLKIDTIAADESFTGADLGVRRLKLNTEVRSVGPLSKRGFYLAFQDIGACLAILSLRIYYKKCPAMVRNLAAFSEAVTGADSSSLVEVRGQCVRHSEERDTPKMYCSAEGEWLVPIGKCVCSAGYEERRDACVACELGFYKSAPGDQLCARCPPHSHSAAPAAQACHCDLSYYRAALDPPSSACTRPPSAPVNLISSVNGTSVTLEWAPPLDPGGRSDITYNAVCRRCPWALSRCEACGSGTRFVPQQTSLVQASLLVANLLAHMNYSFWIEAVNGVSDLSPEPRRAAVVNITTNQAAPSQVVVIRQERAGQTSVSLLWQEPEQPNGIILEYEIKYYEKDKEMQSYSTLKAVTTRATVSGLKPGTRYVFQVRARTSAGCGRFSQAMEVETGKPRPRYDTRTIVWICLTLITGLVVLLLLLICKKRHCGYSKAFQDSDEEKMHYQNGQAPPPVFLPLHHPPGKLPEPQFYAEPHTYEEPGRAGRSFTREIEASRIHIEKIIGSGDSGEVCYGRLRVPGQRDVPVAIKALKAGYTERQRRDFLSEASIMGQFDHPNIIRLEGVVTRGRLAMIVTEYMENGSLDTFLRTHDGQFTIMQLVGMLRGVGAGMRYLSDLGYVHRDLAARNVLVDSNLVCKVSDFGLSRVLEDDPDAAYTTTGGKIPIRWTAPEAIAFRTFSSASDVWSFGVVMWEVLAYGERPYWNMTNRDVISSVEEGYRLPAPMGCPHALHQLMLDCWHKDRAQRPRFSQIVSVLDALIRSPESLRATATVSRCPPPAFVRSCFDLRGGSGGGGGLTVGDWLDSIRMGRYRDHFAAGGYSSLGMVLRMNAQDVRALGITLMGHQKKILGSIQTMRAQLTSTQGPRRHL

Tyrosine-protein kinase Fer (Homo sapiens), sequence (P16591 whole entry, looked up): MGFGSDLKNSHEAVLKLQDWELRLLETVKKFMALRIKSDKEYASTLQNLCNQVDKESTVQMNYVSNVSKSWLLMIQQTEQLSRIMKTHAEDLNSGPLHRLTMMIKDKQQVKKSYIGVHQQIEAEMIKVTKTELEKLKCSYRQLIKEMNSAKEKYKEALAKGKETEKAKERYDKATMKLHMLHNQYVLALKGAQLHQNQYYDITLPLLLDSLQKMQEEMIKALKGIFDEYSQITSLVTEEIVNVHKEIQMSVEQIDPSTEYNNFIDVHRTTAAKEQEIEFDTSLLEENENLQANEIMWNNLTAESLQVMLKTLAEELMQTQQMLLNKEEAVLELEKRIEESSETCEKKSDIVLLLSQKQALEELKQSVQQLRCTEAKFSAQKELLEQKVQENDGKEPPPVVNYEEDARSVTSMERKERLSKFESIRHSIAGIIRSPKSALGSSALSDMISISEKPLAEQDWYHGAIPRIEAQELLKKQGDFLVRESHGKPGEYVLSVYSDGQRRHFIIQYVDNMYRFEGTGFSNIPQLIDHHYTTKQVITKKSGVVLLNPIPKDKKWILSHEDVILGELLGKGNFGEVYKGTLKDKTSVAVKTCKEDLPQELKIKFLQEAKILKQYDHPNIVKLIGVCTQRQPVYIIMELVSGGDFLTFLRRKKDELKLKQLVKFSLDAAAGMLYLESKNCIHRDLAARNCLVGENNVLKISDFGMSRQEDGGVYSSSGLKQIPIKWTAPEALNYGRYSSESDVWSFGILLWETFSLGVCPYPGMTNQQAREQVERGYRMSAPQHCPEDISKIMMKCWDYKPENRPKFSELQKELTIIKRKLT
Tyrosine-protein kinase Lyn (Homo sapiens), sequence (P07948 2-512 limits assumed): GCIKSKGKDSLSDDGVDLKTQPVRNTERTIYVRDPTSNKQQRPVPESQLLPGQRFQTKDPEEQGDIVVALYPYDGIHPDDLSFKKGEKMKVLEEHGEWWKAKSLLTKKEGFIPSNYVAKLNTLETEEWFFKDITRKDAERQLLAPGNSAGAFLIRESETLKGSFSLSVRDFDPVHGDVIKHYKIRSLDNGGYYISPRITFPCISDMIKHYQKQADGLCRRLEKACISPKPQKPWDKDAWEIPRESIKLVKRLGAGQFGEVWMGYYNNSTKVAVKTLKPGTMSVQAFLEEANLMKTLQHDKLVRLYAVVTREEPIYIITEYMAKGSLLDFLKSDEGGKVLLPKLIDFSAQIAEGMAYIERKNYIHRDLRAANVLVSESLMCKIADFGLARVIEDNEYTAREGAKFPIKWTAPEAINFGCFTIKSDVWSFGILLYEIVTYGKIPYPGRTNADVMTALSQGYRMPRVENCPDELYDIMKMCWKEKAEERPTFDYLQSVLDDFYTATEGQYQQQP
Focal adhesion kinase 1 (Homo sapiens), sequence (Q05397 2-1052 limits assumed): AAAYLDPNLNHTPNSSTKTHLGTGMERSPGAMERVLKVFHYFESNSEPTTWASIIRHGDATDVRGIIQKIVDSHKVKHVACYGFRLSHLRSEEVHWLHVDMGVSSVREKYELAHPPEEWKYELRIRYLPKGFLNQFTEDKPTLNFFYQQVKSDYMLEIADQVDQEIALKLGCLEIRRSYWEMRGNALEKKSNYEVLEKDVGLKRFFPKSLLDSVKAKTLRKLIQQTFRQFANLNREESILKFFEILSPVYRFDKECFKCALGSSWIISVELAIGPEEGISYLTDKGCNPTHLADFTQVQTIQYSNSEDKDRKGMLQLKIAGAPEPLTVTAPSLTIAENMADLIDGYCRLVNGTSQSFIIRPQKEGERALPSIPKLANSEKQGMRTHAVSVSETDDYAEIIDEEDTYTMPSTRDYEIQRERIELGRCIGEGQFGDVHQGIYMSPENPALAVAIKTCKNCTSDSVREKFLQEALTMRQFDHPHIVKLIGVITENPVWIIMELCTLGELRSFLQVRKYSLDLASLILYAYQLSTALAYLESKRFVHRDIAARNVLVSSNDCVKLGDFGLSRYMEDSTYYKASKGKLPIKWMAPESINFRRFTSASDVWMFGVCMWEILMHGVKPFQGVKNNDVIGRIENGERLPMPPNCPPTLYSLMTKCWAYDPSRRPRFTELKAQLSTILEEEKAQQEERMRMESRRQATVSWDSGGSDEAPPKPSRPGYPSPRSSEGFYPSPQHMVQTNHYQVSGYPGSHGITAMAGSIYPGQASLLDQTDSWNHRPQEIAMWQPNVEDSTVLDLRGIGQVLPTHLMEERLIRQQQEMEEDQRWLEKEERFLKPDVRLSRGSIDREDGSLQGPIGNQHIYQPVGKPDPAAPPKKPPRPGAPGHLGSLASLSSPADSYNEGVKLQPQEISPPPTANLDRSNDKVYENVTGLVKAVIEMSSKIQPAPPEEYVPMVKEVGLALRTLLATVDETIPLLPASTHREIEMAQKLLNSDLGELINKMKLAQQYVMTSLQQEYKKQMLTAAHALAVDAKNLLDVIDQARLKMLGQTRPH

Structure (SMILES) | inhibition [1] | inhibition [2] | inhibition [3] | inhibition [4] | inhibition [5]
O[C@H]1CC[C@H](Nc2nccc(-c3n[nH]c4ccccc34)n2)CC1 | 97% | < 50% | 85% | < 50% | < 50%
N[C@H]1CC[C@H](Nc2nccc(-n3nnc4ccccc43)n2)CC1 | < 50% | < 50% | < 50% | 73% | < 50%
O[C@H]1CC[C@H](Nc2nccc(-n3ccc4ccccc43)n2)CC1 | < 50% | < 50% | < 50% | < 50% | < 50%
O[C@H]1CC[C@H](Nc2nccc(-n3ncc4ccccc43)n2)CC1 | < 50% | < 50% | < 50% | < 50% | < 50%

Second part, the compound after the results:

inhibition [1] | inhibition [2] | inhibition [3] | inhibition [4] | inhibition [5] | Structure (SMILES)
< 50% | < 50% | < 50% | < 50% | < 50% | O=C([C@H]1CC[C@H](Nc2nccc(-n3nnc4ccccc43)n2)CC1)N1CCOCC1
< 50% | < 50% | < 50% | < 50% | < 50% | O[C@H]1CC[C@H](Nc2nccc(-n3nnc4ccccc43)n2)CC1
